This note sets out measurements from ChEMBL document CHEMBL4765239, “Discovery of a Novel Highly Selective Histamine H4 Receptor Antagonist for the Treatment of Atopic Dermatitis” (J Med Chem, 2018).

Active and inactive are the calls of the source. The calls are words filed in the database; no cut-off is given here.

Series [1] relates to Mus musculus. The series can be described thus: Antiinflammatory activity in oxazolone-induced Balb/c mouse model of atopic dermatitis assessed as reduction of ear thickness at 50 mg/kg, po BID administered 30 mins prior to oxazolone challenge for 3 weeks and measured on day 27. It counts as functional, organism-based. The method, boiled down:
(§1)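 Female BALB/c mice (n=8), abdomen shaved. Sensitized on day 0 with topical 1% oxazolone (50 µL) in acetone/corn oil 4:1. From day 7, right ear challenged with 0.2% oxazolone (25 µL) 3 times weekly; left ear got vehicle. Oral dosing twice daily, 30 min before challenge, for 3 weeks. Scratching counted for 1 h after challenge on day 25. Ear thickness measured; ear fixed in 4% paraformaldehyde, 3 µm paraffin sections stained with H&E for epidermal thickness. Mean ± S.E.M., t-test.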

Series [2] is described as follows: Cmax in ICR mouse at 50 mg/kg, po measured upto 24 hrs by LC-MS/MS analysis. The series is classed as ADME, organism-based. Set-up: route oral, dose 50 mg/kg, time <=24. As to conditions: in vivo. The method, boiled down: (§2)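 Female ICR mice, n=3 per group, given test compound orally. Blood sampled at 0.5, 1, 2, 4, 7 and 24 h post dose; plasma levels quantified by LC-MS/MS. Parameters from non-compartmental analysis.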

Series [3] relates to Mus musculus. Kind of series: Antiinflammatory activity in oxazolone-induced Balb/c mouse model of atopic dermatitis assessed as reduction of epidermal thicken in skin lesions at 50 mg/kg, po BID administered 30 mins prior to oxazolone challenge for 3 weeks by hematoxylin and eosin staining based histopathological analysis. The series is classed as functional, organism-based. The method, boiled down: as §1

The test system of series [4] is Mus musculus. The series can be described thus: Anti-pruritus activity in ICR mouse with histamine-induced itching assessed as free plasma concentration causing 50% reduction of scratching bouts at 10 mg/kg, po administered 30 mins prior to histamine challenge and measured upto 20 mins. It counts as functional. As to conditions: time 50 min. The method, boiled down:
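Female ICR mice, oral dose in 20% hydroxypropyl-β-cyclodextrin 30 min before intradermal histamine (300 nmol). Scratching bouts counted over 20 min from video. Free plasma concentration at Tmax was plotted against the scratching response.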

Series [5] relates to Mus musculus. The series can be described thus: Anti-pruritus activity in ICR mouse with C48/80-induced itching assessed as reduction of scratching bouts at 50 mg/kg, po administered 30 mins prior to […] and measured upto 20 mins. The series is classed as functional, organism-based. The note with it: time 50.0 min. The method, boiled down: (§3)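 Female ICR mice (n=8-10 per group), back skin clipped 24 h before. Oral dose in 20% hydroxypropyl-β-cyclodextrin given 30 min before intradermal pruritogen in saline: histamine 300 nmol, substance P 100 nmol or C48/80 100 µg. Scratching bouts counted from video for 20 min after injection. Mean ± S.E.M., Student's t-test.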

For series [6], the target named is T1, 5-hydroxytryptamine receptor 3A (Homo sapiens) (UniProt P46098).
T1 sequence (whole entry): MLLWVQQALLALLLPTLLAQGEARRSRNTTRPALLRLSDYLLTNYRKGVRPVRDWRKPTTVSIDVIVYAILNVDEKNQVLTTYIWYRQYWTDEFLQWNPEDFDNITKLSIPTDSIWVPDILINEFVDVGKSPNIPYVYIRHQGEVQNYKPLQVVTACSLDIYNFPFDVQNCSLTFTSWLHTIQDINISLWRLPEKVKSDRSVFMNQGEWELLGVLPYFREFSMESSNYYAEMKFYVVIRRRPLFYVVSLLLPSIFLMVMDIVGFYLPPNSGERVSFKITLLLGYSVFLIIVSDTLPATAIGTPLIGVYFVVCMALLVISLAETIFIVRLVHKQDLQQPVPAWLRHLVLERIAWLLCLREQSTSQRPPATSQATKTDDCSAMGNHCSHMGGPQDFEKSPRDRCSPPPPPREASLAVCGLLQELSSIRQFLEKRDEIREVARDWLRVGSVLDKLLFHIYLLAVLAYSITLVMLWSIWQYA
Kind of series: Displacement of [3H]BRL 43694 from human recombinant 5-HT3 receptor at 10 uM after 120 mins by scintillation counting analysis relative to control.

Series [7] addresses Histamine H1 receptor (Homo sapiens) (UniProt P35367). The series can be described thus: Displacement of [3H]pyrilamine from recombinant human histamine H1 receptor after 60 mins by scintillation counting analysis.
Series [8] is described as follows: Tmax in ICR mouse at 50 mg/kg, po measured upto 24 hrs by LC-MS/MS analysis. As to conditions: in vivo. It counts as ADME, organism-based. The method, boiled down:
as §2

Series [9] concerns Mus musculus. Kind of series: Anti-pruritus activity in ICR mouse with substance P-induced itching assessed as reduction of scratching bouts at 50 mg/kg, po administered 30 mins prior to […] and measured upto 20 mins. It counts as functional, organism-based. As to conditions: time 50.0 min. The method, boiled down:
as §3

Chain of Histamine H1 receptor (Homo sapiens) (P35367 whole entry): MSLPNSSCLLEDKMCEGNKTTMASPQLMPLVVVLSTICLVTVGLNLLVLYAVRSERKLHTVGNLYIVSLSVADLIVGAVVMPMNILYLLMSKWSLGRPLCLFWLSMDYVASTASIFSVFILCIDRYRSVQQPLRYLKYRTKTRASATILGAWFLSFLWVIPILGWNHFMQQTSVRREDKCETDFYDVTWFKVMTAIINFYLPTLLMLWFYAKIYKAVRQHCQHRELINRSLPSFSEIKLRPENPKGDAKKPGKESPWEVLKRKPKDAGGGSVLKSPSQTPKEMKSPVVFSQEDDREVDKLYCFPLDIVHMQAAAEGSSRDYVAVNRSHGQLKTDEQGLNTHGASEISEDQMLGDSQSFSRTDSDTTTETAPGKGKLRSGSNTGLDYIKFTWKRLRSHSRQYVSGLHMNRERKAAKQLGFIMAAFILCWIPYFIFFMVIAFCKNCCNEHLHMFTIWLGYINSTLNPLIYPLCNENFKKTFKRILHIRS

In the case of `CNC1CN(c2nc3ncc(Br)cc3n3nnnc23)C1`, the result in the series with Mus musculus [1], in the series on Mus musculus [3], in the series on Mus musculus [5] and in the series on Mus musculus [9] was Active. This compound also gave a Cmax in series [2] of 7690 ng/mL. Besides, the “Cp(f)” value with Mus musculus [4] is 1.89 µM. For the same compound, in [6], the inhibition stood at 14%. In addition, the outcome in series [7] was inactive. For the same compound, the Tmax in [8] turned out to be 30 min.
